# Tested on: not listed separately
# Assay: Cytotoxicity against human 1539 cells after 72 hrs to 144 hrs by MTT assay
# Format: functional, cell-based
# Details: not given
# How it was run: (§1)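 Cells grown in DMEM with 10% fetal calf serum, penicillin and streptomycin at 37 °C, 5% CO₂. Seeded at 2000 cells/well, 24 h, then medium renewed and compounds added (DMSO stocks; final DMSO 1%) at 0.1, 1 and 100 µM, or full dose-inhibition curves. Exposure 72-144 h. MTT 1 h, crystals dissolved in DMSO, absorbance 570 nm (reference 690 nm). Viability relative to 1% DMSO wells. Triplicates, 3-8 experiments.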
row,Compound,EC50 [µM]
1,O=c1[nH]cc(F)c(=O)[nH]1 [FLUOROURACIL],5.71

# Species: Homo sapiens
# Assay: Selectivity for human platelet P2Y12 receptor over human P2X2 receptor
# Details: not given
row,Compound,fold change (FC)
1,Nc1c(S(=O)(=O)O)cc(Nc2ccc(Nc3ncccn3)c(S(=O)(=O)O)c2)c2c1C(=O)c1ccccc1C2=O,100

# Species: Homo sapiens
# Assay: Selectivity for human platelet P2Y12 receptor over human P2Y2 receptor
# Details: not given
row,Compound,fold change (FC)
1,Nc1c(S(=O)(=O)O)cc(Nc2ccc(Nc3ncccn3)c(S(=O)(=O)O)c2)c2c1C(=O)c1ccccc1C2=O,100

# Tested on: not listed separately
# Assay: Cytotoxicity against human 1539 cells at 1 uM after 72 hrs to 144 hrs by MTT assay
# Format: functional
# Details: not given
# How it was run: (§2)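 1321N1 astrocytoma and 1539 melanoma cells grown in DMEM with 10% FCS and penicillin/streptomycin at 37 °C, 5% CO2. Seeded at 2000 cells/well for 24 h, then medium replaced and compound added from 10 mM DMSO stocks (final DMSO 1%). Incubation 72-144 h, then MTT (5 mg/mL stock) for 1 h. Formazan dissolved in DMSO, A570 read against 690 nm reference. Viability relative to 1% DMSO wells; triplicates, 3-8 experiments.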
row,Compound,Activity [%]
1,Nc1c(S(=O)(=O)[O-])cc(Nc2cccc3ccccc23)c2c1C(=O)c1ccccc1C2=O.[Na+],95
2,Nc1c(S(=O)(=O)[O-])cc(Nc2ccc(Cl)cc2)c2c1C(=O)c1ccccc1C2=O.[Na+],95

# Tested on: not listed separately
# Assay: Cytotoxicity against human 1321N1 cells after 72 hrs to 144 hrs by MTT assay
# Format: functional, cell-based
# Details: not given
# How it was run: as §1
row,Compound,EC50 [µM]
1,O=c1[nH]cc(F)c(=O)[nH]1 [FLUOROURACIL],53.2

# Biological target: T1, P2Y purinoceptor 12 (Homo sapiens, UniProt Q9H244)
# Assay: Displacement of [3H]PSB0413 from human platelet P2Y12 receptor
# Details: not given
# How it was run: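 Membranes from outdated human blood-bank platelets (4-5 days post-donation), washed, centrifuged, homogenized, stored at -80 °C. 100 µg protein incubated with 5 nM [³H]PSB-0413 in 50 mM Tris-HCl pH 7.4 for 1 h at rt, then filtered over GF/B. Nonspecific binding with 1 mM ADP. Screen at 10 µM. Ki from curves of 6-7 concentrations over 3 log units. At least three experiments in triplicate.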
# T1 sequence (Q9H244 whole entry): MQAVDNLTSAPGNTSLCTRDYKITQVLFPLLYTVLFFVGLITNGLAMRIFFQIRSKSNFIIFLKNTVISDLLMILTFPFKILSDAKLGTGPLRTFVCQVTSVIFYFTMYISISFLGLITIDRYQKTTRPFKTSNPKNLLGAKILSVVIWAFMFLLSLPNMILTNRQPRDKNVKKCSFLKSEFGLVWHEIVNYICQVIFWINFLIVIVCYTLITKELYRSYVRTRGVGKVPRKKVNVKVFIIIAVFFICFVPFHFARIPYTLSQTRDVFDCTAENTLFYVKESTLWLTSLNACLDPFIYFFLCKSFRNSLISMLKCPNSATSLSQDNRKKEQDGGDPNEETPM
row,Compound,Ki [µM]
1,COc1cccc2c1C(=O)c1c(O)c3c(c(O)c1C2=O)C[C@@](O)(C(=O)CO)C[C@@H]3O[C@H]1C[C@H](N)[C@H](O)[C@H](C)O1 [DOXORUBICIN],> 10
2,O=C1c2cccc(O)c2C(=O)c2c(O)cc(CO)cc21 [ALOE-EMODIN],> 10
3,Nc1c(S(=O)(=O)[O-])cc(Nc2cccc3ccccc23)c2c1C(=O)c1ccccc1C2=O.[Na+],> 10
4,Nc1c(S(=O)(=O)O)cc(Nc2ccc(Nc3ncccn3)cc2)c2c1C(=O)c1ccccc1C2=O,10
5,COc1cc(O)c2c(c1)C(=O)c1cc(C)cc(O)c1C2=O [PHYSCION],> 10
6,O=C1c2c(O)ccc(O)c2C(=O)c2c(NCCNCCO)ccc(NCCNCCO)c21 [MITOXANTRONE],> 10
7,CN(C)[C@@H]1C(O)=C(C(N)=O)C(=O)[C@@]2(O)C(O)=C3C(=O)c4c(O)ccc(Cl)c4[C@@](C)(O)[C@H]3C[C@@H]12 [CHLORTETRACYCLINE],> 10
8,Cc1cc(O)c2c(c1)C(=O)c1cc(O[C@@H]3OC[C@](O)(CO)[C@H]3O)cc(O)c1C2=O [FRANGULIN B],> 10
9,Nc1ccc(Nc2cc(S(=O)(=O)O)c(N)c3c2C(=O)c2ccccc2C3=O)cc1,> 10
10,O=C1c2c(O)cccc2C([C@@H]2O[C@H](CO)[C@@H](O)[C@H](O)[C@H]2O)c2cc(CO)cc(O)c21 (some centres undefined) [ALOIN],> 10
11,Cc1cc(O)c2c(c1)C(=O)c1cc(O[C@@H]3O[C@@H](C)[C@H](O)[C@@H](O)[C@H]3O)cc(O)c1C2=O [FRANGULIN A],> 10
12,CC(=O)Nc1ccc(Nc2cc(S(=O)(=O)O)c(N)c3c2C(=O)c2ccccc2C3=O)cc1,> 10
13,COC(=O)c1cc(O)c2c(c1)C(=O)c1cccc(O)c1C2=O [RHEIN METHYLESTER],> 10
14,Nc1c(S(=O)(=O)O)cc(NCCc2ccccc2)c2c1C(=O)c1ccccc1C2=O,> 10
15,Cc1cc(O)c2c(c1)Cc1cc(O)cc(O)c1C2=O [EMODIN ANTHRONE],> 10
16,Nc1c(S(=O)(=O)O)cc(Nc2ccc(Nc3ccccc3)c(C(=O)O)c2)c2c1C(=O)c1ccccc1C2=O,0.021
17,Nc1c(S(=O)(=O)O)cc(Nc2ccc(O)cc2)c2c1C(=O)c1ccccc1C2=O,10
18,CN(C)[C@@H]1C(O)=C(C(N)=O)C(=O)[C@@]2(O)C(O)=C3C(=O)c4c(O)cccc4[C@@](C)(O)[C@H]3C[C@@H]12 [TETRACYCLINE],> 10
19,Cc1cc(C)c(Nc2cc(S(=O)(=O)O)c(N)c3c2C(=O)c2ccccc2C3=O)c(C)c1 [ACID BLUE 129],> 10
20,Nc1ccccc1Nc1cc(S(=O)(=O)O)c(N)c2c1C(=O)c1ccccc1C2=O,> 10
21,Cc1cc(O)c2c(c1)C(=O)c1cccc(O)c1C2=O [CHRYSOPHANOL],> 10
22,Nc1c(S(=O)(=O)O)cc(Nc2cccc([N+](=O)[O-])c2)c2c1C(=O)c1ccccc1C2=O,> 10
23,Cc1cc(O)c2c(c1)C(=O)c1cc(O)cc(O)c1C2=O [EMODIN],> 10
24,Nc1c(S(=O)(=O)O)cc(Nc2ccccc2O)c2c1C(=O)c1ccccc1C2=O,10
25,Cc1cc(C)c(Nc2cc(S(=O)(=O)O)c(N)c3c2C(=O)c2ccccc2C3=O)c(C)c1N,> 10
26,COc1ccc(CCNc2cc(S(=O)(=O)O)c(N)c3c2C(=O)c2ccccc2C3=O)cc1OC,> 10
27,Nc1c(S(=O)(=O)O)cc(NCc2ccccc2)c2c1C(=O)c1ccccc1C2=O,> 10

# Species: Homo sapiens
# Assay: Selectivity for human platelet P2Y12 receptor over human P2Y4 receptor
# Details: not given
row,Compound,fold change (FC)
1,Nc1c(S(=O)(=O)O)cc(Nc2ccc(Nc3ncccn3)c(S(=O)(=O)O)c2)c2c1C(=O)c1ccccc1C2=O,100

# Tested on: not listed separately
# Assay: Cytotoxicity against human 1539 cells at 100 uM after 72 hrs to 144 hrs by MTT assay
# Format: functional
# Details: not given
# How it was run: as §2
row,Compound,Activity [%]
1,Nc1c(S(=O)(=O)[O-])cc(Nc2cccc3ccccc23)c2c1C(=O)c1ccccc1C2=O.[Na+],89
2,Nc1c(S(=O)(=O)[O-])cc(Nc2ccc(Cl)cc2)c2c1C(=O)c1ccccc1C2=O.[Na+],129

# Biological target: T1, P2Y purinoceptor 12
# Assay: Antagonist activity at P2Y12 receptor expressed in human astrocytoma cells assessed as right shift of concentration response curve
# Format: functional, cell-based
# Details: not given
Compound,Kb [µM],pKb
Nc1c(S(=O)(=O)O)cc(Nc2ccc(Nc3ccccc3)c(S(=O)(=O)O)c2)c2c1C(=O)c1ccccc1C2=O,0.0004,9.4

# Tested on: not listed separately
# Assay: Toxicity in po dosed rat
# Format: organism-based
# Details: in vivo
row,Compound,LD50 [mg/kg]
1,Nc1ccc(-c2ccc(N)c3c2C(=O)c2ccccc2C3=O)c2c1C(=O)c1ccccc1C2=O,> 5000

# Tested on: not listed separately
# Assay: Cytotoxicity against human 1321N1 cells at 0.1 uM after 72 hrs to 144 hrs by MTT assay
# Format: functional
# Details: not given
# How it was run: as §2
row,Compound,Activity [%]
1,Nc1c(S(=O)(=O)[O-])cc(Nc2cccc3ccccc23)c2c1C(=O)c1ccccc1C2=O.[Na+],114
2,Nc1c(S(=O)(=O)[O-])cc(Nc2ccc(Cl)cc2)c2c1C(=O)c1ccccc1C2=O.[Na+],117

# Tested on: not listed separately
# Assay: Cytotoxicity against human 1539 cells at 0.1 uM after 72 hrs to 144 hrs by MTT assay
# Format: functional
# Details: not given
# How it was run: as §2
row,Compound,Activity [%]
1,Nc1c(S(=O)(=O)[O-])cc(Nc2cccc3ccccc23)c2c1C(=O)c1ccccc1C2=O.[Na+],96
2,Nc1c(S(=O)(=O)[O-])cc(Nc2ccc(Cl)cc2)c2c1C(=O)c1ccccc1C2=O.[Na+],99

# Species: Homo sapiens
# Assay: Selectivity for human platelet P2Y12 receptor over human P2Y1 receptor
# Details: not given
row,Compound,fold change (FC)
1,Nc1c(S(=O)(=O)O)cc(Nc2ccc(Nc3ncccn3)c(S(=O)(=O)O)c2)c2c1C(=O)c1ccccc1C2=O,100

# Tested on: not listed separately
# Assay: Cytotoxicity against human 1321N1 cells at 100 uM after 72 hrs to 144 hrs by MTT assay
# Format: functional
# Details: not given
# How it was run: as §2
row,Compound,Activity [%]
1,Nc1c(S(=O)(=O)[O-])cc(Nc2cccc3ccccc23)c2c1C(=O)c1ccccc1C2=O.[Na+],116
2,Nc1c(S(=O)(=O)[O-])cc(Nc2ccc(Cl)cc2)c2c1C(=O)c1ccccc1C2=O.[Na+],120

# Tested on: not listed separately
# Assay: Cytotoxicity against human 1321N1 cells at 1 uM after 72 hrs to 144 hrs by MTT assay
# Format: functional
# Details: not given
# How it was run: as §2
row,Compound,Activity [%]
1,Nc1c(S(=O)(=O)[O-])cc(Nc2cccc3ccccc23)c2c1C(=O)c1ccccc1C2=O.[Na+],126
2,Nc1c(S(=O)(=O)[O-])cc(Nc2ccc(Cl)cc2)c2c1C(=O)c1ccccc1C2=O.[Na+],116

# Species: Homo sapiens
# Assay: Selectivity for human platelet P2Y12 receptor over human P2X4 receptor
# Details: not given
row,Compound,fold change (FC)
1,Nc1c(S(=O)(=O)O)cc(Nc2ccc(Nc3ncccn3)c(S(=O)(=O)O)c2)c2c1C(=O)c1ccccc1C2=O,100

# Biological target: T1, P2Y purinoceptor 12
# Assay: Displacement of [3H]PSB0413 from human platelet P2Y12 receptor at 10 uM
# Details: not given
# How it was run: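 Human platelet membranes (100 µg protein) incubated with 5 nM [3H]PSB-0413 and test compound at 10 µM in 50 mM Tris-HCl pH 7.4 for 1 h at rt, then filtered over GF/B. Nonspecific binding defined with 1 mM ADP; result expressed as % inhibition of radioligand binding.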
row,Compound,inhibition [%]
1,COc1cccc2c1C(=O)c1c(O)c3c(c(O)c1C2=O)C[C@@](O)(C(=O)CO)C[C@@H]3O[C@H]1C[C@H](N)[C@H](O)[C@H](C)O1 [DOXORUBICIN],7
2,O=C1c2cccc(O)c2C(=O)c2c(O)cc(CO)cc21 [ALOE-EMODIN],2
3,Nc1c(S(=O)(=O)[O-])cc(Nc2cccc3ccccc23)c2c1C(=O)c1ccccc1C2=O.[Na+],25
4,Nc1c(S(=O)(=O)O)cc(Nc2ccc(Nc3ncccn3)cc2)c2c1C(=O)c1ccccc1C2=O,57
5,COc1cc(O)c2c(c1)C(=O)c1cc(C)cc(O)c1C2=O [PHYSCION],7
6,CN(C)[C@@H]1C(O)=C(C(N)=O)C(=O)[C@@]2(O)C(O)=C3C(=O)c4c(O)ccc(Cl)c4[C@@](C)(O)[C@H]3C[C@@H]12 [CHLORTETRACYCLINE],6
7,Cc1cc(O)c2c(c1)C(=O)c1cc(O[C@@H]3OC[C@](O)(CO)[C@H]3O)cc(O)c1C2=O [FRANGULIN B],4
8,Nc1ccc(Nc2cc(S(=O)(=O)O)c(N)c3c2C(=O)c2ccccc2C3=O)cc1,30
9,O=C1c2c(O)cccc2C([C@@H]2O[C@H](CO)[C@@H](O)[C@H](O)[C@H]2O)c2cc(CO)cc(O)c21 (some centres undefined) [ALOIN],2
10,Cc1cc(O)c2c(c1)C(=O)c1cc(O[C@@H]3O[C@@H](C)[C@H](O)[C@@H](O)[C@H]3O)cc(O)c1C2=O [FRANGULIN A],4
11,CC(=O)Nc1ccc(Nc2cc(S(=O)(=O)O)c(N)c3c2C(=O)c2ccccc2C3=O)cc1,4
12,COC(=O)c1cc(O)c2c(c1)C(=O)c1cccc(O)c1C2=O [RHEIN METHYLESTER],2
13,Nc1c(S(=O)(=O)O)cc(NCCc2ccccc2)c2c1C(=O)c1ccccc1C2=O,16
14,Cc1cc(O)c2c(c1)Cc1cc(O)cc(O)c1C2=O [EMODIN ANTHRONE],1
15,Nc1c(S(=O)(=O)O)cc(Nc2ccc(O)cc2)c2c1C(=O)c1ccccc1C2=O,50
16,CN(C)[C@@H]1C(O)=C(C(N)=O)C(=O)[C@@]2(O)C(O)=C3C(=O)c4c(O)cccc4[C@@](C)(O)[C@H]3C[C@@H]12 [TETRACYCLINE],2
17,Cc1cc(C)c(Nc2cc(S(=O)(=O)O)c(N)c3c2C(=O)c2ccccc2C3=O)c(C)c1 [ACID BLUE 129],30
18,Nc1ccccc1Nc1cc(S(=O)(=O)O)c(N)c2c1C(=O)c1ccccc1C2=O,37
19,Cc1cc(O)c2c(c1)C(=O)c1cccc(O)c1C2=O [CHRYSOPHANOL],13
20,Nc1c(S(=O)(=O)O)cc(Nc2cccc([N+](=O)[O-])c2)c2c1C(=O)c1ccccc1C2=O,17
21,Cc1cc(O)c2c(c1)C(=O)c1cc(O)cc(O)c1C2=O [EMODIN],5
22,Nc1c(S(=O)(=O)O)cc(Nc2ccccc2O)c2c1C(=O)c1ccccc1C2=O,45
23,Cc1cc(C)c(Nc2cc(S(=O)(=O)O)c(N)c3c2C(=O)c2ccccc2C3=O)c(C)c1N,35
24,COc1ccc(CCNc2cc(S(=O)(=O)O)c(N)c3c2C(=O)c2ccccc2C3=O)cc1OC,23
25,Nc1c(S(=O)(=O)O)cc(NCc2ccccc2)c2c1C(=O)c1ccccc1C2=O,11
